One data set concerns COLO 320. In words: In vitro concentration required to kill 50% of COLO 320 human colorectal carcinoma cell line. In kind it is functional, cell-based. The method, boiled down: (§1)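 Cell-kill assay in culture. LNCaP is a PSA-secreting human prostate cancer line. Colo320 is a PSA-nonsecreting human colorectal carcinoma line, used as the non-PSA control. EC50 is the compound dose that kills 50% of the tumor cells.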

Data set [1] relates to LNCaP. Put plainly: In vitro concentration required to kill 50% of LNCaP human prostate cancer cell line. The data set is classed as functional, cell-based. The essentials:
as §1

Data set [2] deals with LNCaP. In words: Percent tumor weight reduction after intraperitoneal injection of conjugate dose to nude mice bearing LNCaP tumor xenografts. The data set is classed as functional, Mus musculus. The essentials:
(§2)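 Nude mice bearing human prostate LNCaP (PSA-secreting) xenografts were given the conjugate intraperitoneally for 5 consecutive days and followed over six weeks. Serum PSA, tumor weight and body weight were measured at study end. Results are percent relative to vehicle-treated controls, with P values.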

Data set [3] can be described thus: Percent PSA reduction after intraperitoneal injection of conjugate dose to nude mice bearing LNCaP tumor xenografts. In kind it is functional, Mus musculus. The method, boiled down:
as §2

The subject of a further data set is T47D. Put plainly: In vitro concentration required to kill 50% of T47D human breast ductal carcinoma cell line. In kind it is functional, cell-based. The method, boiled down:
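T47D is a PSA-nonsecreting human breast ductal carcinoma line, used as a control for PSA-secreting LNCaP cells. Compounds were tested in cell culture. EC50 is the dose that kills 50% of the tumor cells.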

For data set [4], the system named is Mus musculus. Put plainly: Maximum nonlethal drug dose administered intraperitoneally to non tumor bearing nude mice. In kind it is functional. The essentials: (§3)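 Nontumor-bearing nude mice were dosed intraperitoneally once daily for 5 consecutive days. MTD is the maximum dose that could be given on this schedule without lethality. P values are reported.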

Data set [5] has as its system Mus musculus. Put plainly: Intraperitoneal dose administered to non tumor bearing nude mice. In kind it is functional. The method, boiled down: as §3
The next data set has as its system PSA. Put plainly: Time required for PSA to hydrolyze 50% compound at a molar ratio of 1:100. In kind it is ADME. Conditions: PSA (enzyme). The method, boiled down: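 Conjugate and purified human PSA were mixed at a 100:1 molar ratio (substrate:enzyme) in 50 mM Tris·HCl and 140 mM NaCl, pH 7.4. Samples were incubated at 37 °C for 0, 30, 60, 120, 180 or 240 min. T1/2 is the time to 50% cleavage.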

This note sets out measurements from ChEMBL document CHEMBL1135593, “Design and synthesis of a pro-drug of vinblastine targeted at treatment of prostate cancer with enhanced efficacy and reduced systemic toxicity” (J Med Chem, 2002).

Structures can show the parent of a compound that is named as a salt.

In the case of `CC[C@]1(O)C[C@@H]2CN(CCc3c([nH]c4ccccc34)[C@@](C(=O)OC)(c3cc4c(cc3OC)N(C)C3C45CCN4CC=C[C@](CC)(C45)[C@@H](OC(=O)CN)[C@]3(O)C(=O)OC)C2)C1` (some centres not stated), the values for the EC50 in the data set on COLO 320 and in the data set on LNCaP [1] were 1.8 µM and 0.3 µM, respectively.

Compound `CC[C@]1(O)C[C@@H]2CN(CCc3c([nH]c4ccccc34)[C@@](C(=O)OC)(c3cc4c(cc3OC)N(C)[C@H]3[C@@](O)(C(=O)OC)[C@H](OC(C)=O)[C@]5(CC)C=CCN6CC[C@]43[C@@H]65)C2)C1` [VINBLASTINE SULFATE] had a 50% effective concentration (EC50) with LNCaP [1] of 0.5 µM.

Regarding `CC[C@]1(O)C[C@@H]2CN(CCc3c([nH]c4ccccc34)[C@@](C(=O)OC)(c3cc4c(cc3OC)N(C)C3C45CCN4CC=C[C@](CC)(C45)[C@@H](O)[C@]3(O)C(=O)OC)C2)C1` (some centres not stated), the EC50 in the data set on COLO 320 was found to be 0.2 µM; in the data set on LNCaP [1] it was 0.1 µM; in the data set on T47D, 0.15 µM. The same compound came in with a Weight reduction with LNCaP [2] of 16%. In data set [3], this compound yielded a Reduction of 14%. The compound also had an MTD with Mus musculus [4] of 0.26 µM/kg. This compound also displayed a Dose in the data set with Mus musculus [5] of 0.26 µM/kg.

In the case of `CC[C@]1(O)C[C@@H]2CN(CCc3c([nH]c4ccccc34)[C@@](C(=O)OC)(c3cc4c(cc3OC)N(C)C3C45CCN4CC=C[C@](CC)(C45)[C@@H](OC(=O)[C@H](CC(C)C)NC(=O)[C@H](CO)NC(=O)[C@H](CCC(N)=O)NC(=O)C(NC(=O)[C@H](CO)NC(=O)[C@H](CO)NC(=O)[C@H]4CC(O)CN4C(C)=O)C4CCCCC4)[C@]3(O)C(=O)OC)C2)C1.O=C(O)C(F)(F)F` (some centres not stated), the half-life in the data set with PSA amounted to 35 min. In addition, the EC50 with COLO 320 was determined as 87 µM; in the data set on LNCaP [1], 40 µM.

In the case of `CC[C@]1(O)C[C@@H]2CN(CCc3c([nH]c4ccccc34)[C@@](C(=O)OC)(c3cc4c(cc3OC)N(C)C3C45CCN4CC=C[C@](CC)(C45)[C@@H](OC(=O)C4CCCN4)[C@]3(O)C(=O)OC)C2)C1.O=C(O)C(F)(F)F` (some centres not stated), the EC50 was determined as 3 µM in the data set on COLO 320, 1 µM with LNCaP [1] and 1.6 µM in the data set on T47D. In the data set with LNCaP [2], the Weight reduction was found to be 60%. This compound registered a Reduction in data set [3] of 33%. The compound also returned an MTD in the data set with Mus musculus [4] of 4.6 µM/kg. For the same compound, the Dose in the data set with Mus musculus [5] is 4.6 µM/kg.

`CC[C@]1(O)C[C@@H]2CN(CCc3c([nH]c4ccccc34)[C@@](C(=O)OC)(c3cc4c(cc3OC)N(C)C3C45CCN4CC=C[C@](CC)(C45)[C@@H](OC(=O)[C@@H](N)CC(C)C)[C@]3(O)C(=O)OC)C2)C1` (some centres not stated): the values for the EC50 with COLO 320 and with LNCaP [1] were 6 µM and 4 µM, respectively.
